Experiments:
[1] = target: ALK tyrosine kinase receptor (Homo sapiens) (UniProt Q9UM73); assay: Inhibition of human ALK at 10 uM using poly[Glu:Tyr] (4:1) as substrate by [gamma-33P]-ATP assay relative to control
In short: (§1)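 Commercial kinase panel screen at a single concentration of 10 μM. % inhibition was calculated as 100 minus % activity.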

[2] = target: Vascular endothelial growth factor receptor 2 (Homo sapiens) (UniProt P35968); assay: Inhibition of human KDR at 10 uM using poly[Glu:Tyr] (4:1) as substrate by [gamma-33P]-ATP assay relative to control; in short: as §1
Vascular endothelial growth factor receptor 2 (Homo sapiens), sequence (P35968 whole entry): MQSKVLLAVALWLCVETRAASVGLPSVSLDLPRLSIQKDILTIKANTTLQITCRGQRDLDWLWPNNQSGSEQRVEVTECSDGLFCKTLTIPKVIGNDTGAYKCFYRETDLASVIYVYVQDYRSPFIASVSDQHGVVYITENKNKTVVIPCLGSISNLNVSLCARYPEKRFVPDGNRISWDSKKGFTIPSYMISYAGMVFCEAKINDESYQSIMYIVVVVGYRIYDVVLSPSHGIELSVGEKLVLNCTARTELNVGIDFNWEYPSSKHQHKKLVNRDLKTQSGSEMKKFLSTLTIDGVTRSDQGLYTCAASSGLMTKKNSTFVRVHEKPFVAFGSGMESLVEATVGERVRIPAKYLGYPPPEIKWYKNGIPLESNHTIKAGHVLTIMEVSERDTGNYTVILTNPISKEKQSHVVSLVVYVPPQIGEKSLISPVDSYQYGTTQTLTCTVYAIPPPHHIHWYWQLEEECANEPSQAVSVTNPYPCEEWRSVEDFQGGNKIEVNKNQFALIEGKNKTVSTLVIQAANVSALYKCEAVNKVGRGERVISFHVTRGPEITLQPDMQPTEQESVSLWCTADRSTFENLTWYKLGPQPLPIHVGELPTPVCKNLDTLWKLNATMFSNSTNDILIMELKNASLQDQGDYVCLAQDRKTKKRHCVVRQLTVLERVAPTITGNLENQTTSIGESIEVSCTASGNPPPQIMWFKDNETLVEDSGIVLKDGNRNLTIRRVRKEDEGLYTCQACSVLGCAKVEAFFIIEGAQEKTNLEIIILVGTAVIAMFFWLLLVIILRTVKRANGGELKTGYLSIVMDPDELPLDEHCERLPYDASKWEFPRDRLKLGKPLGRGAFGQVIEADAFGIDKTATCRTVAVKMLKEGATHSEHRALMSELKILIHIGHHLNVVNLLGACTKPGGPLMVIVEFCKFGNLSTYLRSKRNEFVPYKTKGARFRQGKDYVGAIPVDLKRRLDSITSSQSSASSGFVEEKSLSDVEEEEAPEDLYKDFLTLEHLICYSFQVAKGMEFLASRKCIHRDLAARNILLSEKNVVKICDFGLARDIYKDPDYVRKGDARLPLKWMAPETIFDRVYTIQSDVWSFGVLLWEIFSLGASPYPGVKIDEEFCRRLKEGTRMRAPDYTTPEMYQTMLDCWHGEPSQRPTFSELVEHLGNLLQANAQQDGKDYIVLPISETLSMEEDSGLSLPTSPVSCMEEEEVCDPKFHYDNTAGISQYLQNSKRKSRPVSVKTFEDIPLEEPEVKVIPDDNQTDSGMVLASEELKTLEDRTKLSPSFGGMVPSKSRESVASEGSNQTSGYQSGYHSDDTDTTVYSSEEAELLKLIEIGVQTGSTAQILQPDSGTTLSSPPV

[3] = target: Mast/stem cell growth factor receptor Kit (Homo sapiens) (UniProt P10721); assay: Inhibition of human c-KIT at 10 uM using poly[Glu:Tyr] (4:1) as substrate by [gamma-33P]-ATP assay relative to control
In short: (§2)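 Kinase-panel profiling (50 oncogenic kinases) run by an outside contract service. The test compound was tested at a single concentration of 10 μM. Percent inhibition was calculated as 100 minus % remaining activity.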

Aurora kinase A = Aurora kinase A (Homo sapiens, UniProt O14965); assay: Inhibition of human AuroraA using [H-LRRASLG] as substrate by [gamma-33P]-ATP assay
[4] = target: T1, Tyrosine-protein kinase receptor UFO (Homo sapiens, UniProt P30530); assay: Inhibition of N-terminal His-tagged recombinant human AXL (473 to end amino acids) expressed by baculovirus in Sf9 cells using axltide substrate and ATP by ADP-Glo luminescence assay
T1 sequence (P30530 whole entry): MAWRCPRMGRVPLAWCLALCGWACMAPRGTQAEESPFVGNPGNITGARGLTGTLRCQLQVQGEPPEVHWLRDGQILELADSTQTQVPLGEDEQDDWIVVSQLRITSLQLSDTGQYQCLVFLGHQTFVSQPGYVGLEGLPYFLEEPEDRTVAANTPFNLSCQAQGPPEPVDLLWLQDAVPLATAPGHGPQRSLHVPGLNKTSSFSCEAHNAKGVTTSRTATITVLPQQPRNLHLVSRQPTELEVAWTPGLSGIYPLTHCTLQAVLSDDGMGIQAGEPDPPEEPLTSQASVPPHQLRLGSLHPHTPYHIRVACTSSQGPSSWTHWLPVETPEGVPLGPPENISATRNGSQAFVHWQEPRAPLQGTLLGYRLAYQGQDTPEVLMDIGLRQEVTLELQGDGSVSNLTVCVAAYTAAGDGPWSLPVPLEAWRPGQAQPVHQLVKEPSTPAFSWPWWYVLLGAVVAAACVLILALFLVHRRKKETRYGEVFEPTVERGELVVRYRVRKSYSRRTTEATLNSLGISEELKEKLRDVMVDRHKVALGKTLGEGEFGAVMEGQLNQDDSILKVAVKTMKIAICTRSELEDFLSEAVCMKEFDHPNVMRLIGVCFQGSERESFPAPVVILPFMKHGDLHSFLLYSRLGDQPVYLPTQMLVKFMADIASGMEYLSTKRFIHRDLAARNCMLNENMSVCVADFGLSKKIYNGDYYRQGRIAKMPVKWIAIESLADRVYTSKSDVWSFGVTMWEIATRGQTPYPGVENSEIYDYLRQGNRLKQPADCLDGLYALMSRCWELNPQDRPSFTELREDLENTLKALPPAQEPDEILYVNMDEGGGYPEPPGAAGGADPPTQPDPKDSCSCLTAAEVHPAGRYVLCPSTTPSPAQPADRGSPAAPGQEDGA

MDA-MB-231 = assay: Antiproliferative activity against human MDA-MB-231 cells after 2 days by spectrophotometric analysis; type: functional; conditions: MDA-MB-231, 48 h
[5] = target: Serine/threonine-protein kinase PLK1 (Homo sapiens, UniProt P53350); assay: Inhibition of human PLK1 using casein as substrate by [gamma-33P]-ATP assay
[6] = target: Death-associated protein kinase 1 (Homo sapiens) (UniProt P53355); assay: Inhibition of human DAPK1 at 10 uM using KKLNRTLSFAEPG as substrate by [gamma-33P]-ATP assay relative to control; in short: as §1
[7] = target: Tyrosine-protein kinase Mer (Homo sapiens, UniProt Q12866); assay: Inhibition of human MER using poly[Glu:Tyr] (4:1) as substrate by [gamma-33P]-ATP assay
[8] = target: Cyclin-dependent kinase 1/cyclin B1 (Homo sapiens) (UniProt P06493+P14635); assay: Inhibition of human CDK1/cyclinB at 10 uM using Histone H1 as substrate by [gamma-33P]-ATP assay relative to control; type: protein-complex assay; in short: as §1
Cyclin-dependent kinase 1/cyclin B1 (Homo sapiens), sequence (P06493 whole entry, looked up): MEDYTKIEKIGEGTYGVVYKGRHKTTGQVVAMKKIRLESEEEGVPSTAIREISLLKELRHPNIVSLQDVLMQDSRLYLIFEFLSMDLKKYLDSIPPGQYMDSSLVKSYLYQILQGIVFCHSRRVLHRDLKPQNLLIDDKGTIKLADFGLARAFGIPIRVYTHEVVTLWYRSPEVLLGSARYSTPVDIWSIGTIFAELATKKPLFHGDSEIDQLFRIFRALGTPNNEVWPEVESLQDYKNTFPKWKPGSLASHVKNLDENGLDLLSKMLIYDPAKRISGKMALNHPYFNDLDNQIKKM
Cyclin-dependent kinase 1/cyclin B1 (Homo sapiens), sequence (P14635 whole entry, looked up): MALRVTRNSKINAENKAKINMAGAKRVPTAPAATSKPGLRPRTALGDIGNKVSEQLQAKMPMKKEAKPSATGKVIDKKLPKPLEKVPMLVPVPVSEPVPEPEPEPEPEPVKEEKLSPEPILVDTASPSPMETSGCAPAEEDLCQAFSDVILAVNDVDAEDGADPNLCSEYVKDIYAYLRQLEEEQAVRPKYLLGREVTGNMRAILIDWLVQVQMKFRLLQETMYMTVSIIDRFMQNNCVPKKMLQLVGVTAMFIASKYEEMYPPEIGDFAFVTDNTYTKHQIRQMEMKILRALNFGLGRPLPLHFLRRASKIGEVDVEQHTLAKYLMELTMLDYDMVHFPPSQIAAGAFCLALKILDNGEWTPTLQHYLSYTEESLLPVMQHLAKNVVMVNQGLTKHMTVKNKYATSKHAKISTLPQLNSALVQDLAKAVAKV

HCC78 = assay: Antiproliferative activity against human HCC78 cells after 2 days by spectrophotometric analysis; type: functional; conditions: HCC78, 48 h
[9] = target: Tyrosine-protein kinase ABL1 (Homo sapiens) (UniProt P00519); assay: Inhibition of human ABL1 at 10 uM using EAIYAAPFAKKK as substrate by [gamma-33P]-ATP assay relative to control; in short: as §1
Focal adhesion kinase 1 = Focal adhesion kinase 1 (Homo sapiens, UniProt Q05397); assay: Inhibition of human FAK at 10 uM using poly[Glu:Tyr] (4:1) as substrate by [gamma-33P]-ATP assay relative to control; in short: as §1
[10] = target: Tyrosine-protein kinase SYK (Homo sapiens, UniProt P43405); assay: Inhibition of human SYK at 10 uM using poly[Glu:Tyr] (4:1) as substrate by [gamma-33P]-ATP assay relative to control; in short: as §2
[11] = target: Insulin receptor (Homo sapiens) (UniProt P06213); assay: Inhibition of human IR at 10 uM using poly[Glu:Tyr] (4:1) as substrate by [gamma-33P]-ATP assay relative to control; in short: as §1
[12] = target: Serine/threonine-protein kinase Chk1 (Homo sapiens) (UniProt O14757); assay: Inhibition of human CHK1 at 10 uM using KKKVSRSGLYRSPSMPENLNRPR as substrate by [gamma-33P]-ATP assay relative to control; in short: as §1
Serine/threonine-protein kinase Chk1 (Homo sapiens), sequence (O14757 whole entry): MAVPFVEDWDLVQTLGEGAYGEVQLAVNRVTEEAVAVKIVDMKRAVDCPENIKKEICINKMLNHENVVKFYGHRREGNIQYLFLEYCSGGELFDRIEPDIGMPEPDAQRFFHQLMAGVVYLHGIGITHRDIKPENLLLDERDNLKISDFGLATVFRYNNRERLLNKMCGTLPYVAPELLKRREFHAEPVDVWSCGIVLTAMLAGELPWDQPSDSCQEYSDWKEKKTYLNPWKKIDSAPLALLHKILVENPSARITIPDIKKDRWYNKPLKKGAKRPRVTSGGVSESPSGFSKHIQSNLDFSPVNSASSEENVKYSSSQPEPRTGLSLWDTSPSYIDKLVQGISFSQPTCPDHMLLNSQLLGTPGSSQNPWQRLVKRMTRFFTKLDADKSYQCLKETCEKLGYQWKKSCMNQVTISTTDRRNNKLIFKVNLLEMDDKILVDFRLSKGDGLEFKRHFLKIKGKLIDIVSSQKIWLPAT

HCT-116 = assay: Antiproliferative activity against human HCT116 cells after 2 days by spectrophotometric analysis; type: functional; conditions: HCT-116, 48 h
[13] = target: Inhibitor of nuclear factor kappa-B kinase subunit alpha (Homo sapiens) (UniProt O15111); assay: Inhibition of human IKKalpha at 10 uM using KKKKERLLDDRHDSGLDSMKDEE as substrate by [gamma-33P]-ATP assay relative to control; in short: as §1
[14] = target: Serine/threonine-protein kinase pim-1 (Homo sapiens) (UniProt P11309); assay: Inhibition of human PIM1 at 10 uM using KKRNRTLTK as substrate by [gamma-33P]-ATP assay relative to control; in short: as §2
Serine/threonine-protein kinase pim-1 (Homo sapiens), sequence (P11309 whole entry, looked up): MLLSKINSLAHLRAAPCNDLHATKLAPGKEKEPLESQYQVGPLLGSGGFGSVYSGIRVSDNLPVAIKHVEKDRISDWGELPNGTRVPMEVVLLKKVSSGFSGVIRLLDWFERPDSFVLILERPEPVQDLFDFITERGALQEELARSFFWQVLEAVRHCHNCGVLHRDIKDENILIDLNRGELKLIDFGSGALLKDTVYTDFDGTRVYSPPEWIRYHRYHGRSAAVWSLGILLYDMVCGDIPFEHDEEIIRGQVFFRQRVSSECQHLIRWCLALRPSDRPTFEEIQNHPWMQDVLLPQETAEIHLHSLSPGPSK

[15] = target: Tyrosine-protein kinase Yes (Homo sapiens) (UniProt P07947); assay: Inhibition of human YES at 10 uM using poly[Glu:Tyr] (4:1) as substrate by [gamma-33P]-ATP assay relative to control; in short: as §2
U-87 MG = assay: Antiproliferative activity against human U87MG cells after 2 days by spectrophotometric analysis; type: functional, U-87MG ATCC; conditions: 48 h
[16] = target: Tyrosine-protein kinase Lyn (Homo sapiens) (UniProt P07948); assay: Inhibition of human LYN at 10 uM using poly[Glu:Tyr] (4:1) as substrate by [gamma-33P]-ATP assay relative to control; in short: as §1
Tyrosine-protein kinase Lyn (Homo sapiens), sequence (P07948 2-512 limits assumed): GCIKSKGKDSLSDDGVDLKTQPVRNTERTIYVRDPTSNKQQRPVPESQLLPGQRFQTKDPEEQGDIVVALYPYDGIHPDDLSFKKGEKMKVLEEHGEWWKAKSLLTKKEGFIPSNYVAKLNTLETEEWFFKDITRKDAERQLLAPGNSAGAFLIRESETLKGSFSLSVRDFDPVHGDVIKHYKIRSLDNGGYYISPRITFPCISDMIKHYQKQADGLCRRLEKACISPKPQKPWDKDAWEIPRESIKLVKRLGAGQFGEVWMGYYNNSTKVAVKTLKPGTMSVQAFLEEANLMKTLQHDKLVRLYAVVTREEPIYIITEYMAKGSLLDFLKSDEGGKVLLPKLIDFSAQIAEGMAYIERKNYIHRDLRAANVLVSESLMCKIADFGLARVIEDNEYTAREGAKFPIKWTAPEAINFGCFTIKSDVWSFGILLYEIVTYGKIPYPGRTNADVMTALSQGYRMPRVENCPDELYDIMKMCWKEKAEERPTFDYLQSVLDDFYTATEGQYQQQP

ALK tyrosine kinase receptor (Homo sapiens), sequence (Q9UM73 19-1620 limits assumed): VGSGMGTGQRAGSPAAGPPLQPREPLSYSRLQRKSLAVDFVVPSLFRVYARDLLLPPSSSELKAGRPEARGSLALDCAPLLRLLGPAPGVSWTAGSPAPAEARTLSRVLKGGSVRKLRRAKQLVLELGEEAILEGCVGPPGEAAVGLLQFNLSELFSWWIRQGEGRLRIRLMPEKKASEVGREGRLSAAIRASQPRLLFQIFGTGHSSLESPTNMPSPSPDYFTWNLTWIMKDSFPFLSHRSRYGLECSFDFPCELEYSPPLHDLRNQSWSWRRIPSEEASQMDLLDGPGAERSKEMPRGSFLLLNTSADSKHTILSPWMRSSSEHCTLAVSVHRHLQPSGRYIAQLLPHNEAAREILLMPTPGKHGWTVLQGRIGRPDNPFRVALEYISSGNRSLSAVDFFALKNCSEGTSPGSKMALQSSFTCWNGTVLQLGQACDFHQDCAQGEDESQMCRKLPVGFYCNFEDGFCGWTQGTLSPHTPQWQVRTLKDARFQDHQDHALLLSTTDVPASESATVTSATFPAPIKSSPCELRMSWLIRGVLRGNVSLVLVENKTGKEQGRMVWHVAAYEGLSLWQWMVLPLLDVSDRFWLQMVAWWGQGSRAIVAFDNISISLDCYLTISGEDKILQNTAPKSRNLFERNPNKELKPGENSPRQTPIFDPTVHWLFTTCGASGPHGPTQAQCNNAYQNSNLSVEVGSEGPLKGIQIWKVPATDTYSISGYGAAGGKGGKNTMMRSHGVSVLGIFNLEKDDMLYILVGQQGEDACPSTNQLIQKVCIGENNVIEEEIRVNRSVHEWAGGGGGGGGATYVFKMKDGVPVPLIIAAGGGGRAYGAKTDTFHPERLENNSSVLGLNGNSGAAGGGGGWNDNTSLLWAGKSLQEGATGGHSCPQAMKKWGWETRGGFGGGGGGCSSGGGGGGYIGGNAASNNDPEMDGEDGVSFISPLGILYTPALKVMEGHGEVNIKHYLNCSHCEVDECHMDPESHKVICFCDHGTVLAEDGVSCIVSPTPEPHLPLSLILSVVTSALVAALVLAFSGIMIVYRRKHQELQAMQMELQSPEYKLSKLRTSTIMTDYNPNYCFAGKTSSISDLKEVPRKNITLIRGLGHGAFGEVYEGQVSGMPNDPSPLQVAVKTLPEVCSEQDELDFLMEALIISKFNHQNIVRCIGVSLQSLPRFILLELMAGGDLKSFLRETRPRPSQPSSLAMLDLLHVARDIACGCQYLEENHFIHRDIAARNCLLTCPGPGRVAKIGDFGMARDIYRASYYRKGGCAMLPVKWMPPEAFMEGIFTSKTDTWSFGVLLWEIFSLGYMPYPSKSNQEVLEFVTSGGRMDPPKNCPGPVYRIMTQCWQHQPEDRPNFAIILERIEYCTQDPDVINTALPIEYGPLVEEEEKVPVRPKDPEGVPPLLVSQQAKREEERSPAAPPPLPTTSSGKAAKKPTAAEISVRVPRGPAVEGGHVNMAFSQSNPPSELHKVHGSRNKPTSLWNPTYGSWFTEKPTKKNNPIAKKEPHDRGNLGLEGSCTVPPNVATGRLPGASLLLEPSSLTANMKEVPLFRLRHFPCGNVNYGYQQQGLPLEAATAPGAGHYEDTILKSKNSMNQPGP

In the case of `CC(=O)N1CCN(c2ccc(Nc3ncc(C(F)(F)F)c(N4Cc5cccc(N(C)S(C)(=O)=O)c5C4)n3)cc2)CC1`, the inhibition [1] is reported as 71.3%, the inhibition [2] is reported as 55.8% and the inhibition [3] is reported as 17.8%. For the same compound, the IC50 (Aurora kinase A) was 3 nM, the IC50 [4] was under 0.5 nM and the GI50 (MDA-MB-231) was 500 nM. The IC50 [5] was 8.8 nM, the inhibition [6] was 42.2% and the IC50 [7] was 25 nM. It also gave an inhibition [8] of 20.5%, a GI50 (HCC78) of 5200 nM and an inhibition [9] of 63.1%. It also gave an inhibition (Focal adhesion kinase 1) of 96.4%, an inhibition [10] of 95.3% and an inhibition [11] of 89.8%. It also gave an inhibition [12] of 37.2%, a GI50 (HCT-116) of 420 nM and an inhibition [13] of 14.1%. The inhibition [14] was 9.8%, the inhibition [15] was 90.5% and the GI50 (U-87 MG) was 22100 nM. For the same compound, the inhibition [16] was 69.1%.

Reference: ChEMBL document CHEMBL4325842, “Design, synthesis, and biological evaluation of novel aminopyrimidinylisoindolines as AXL kinase inhibitors” (Bioorg Med Chem Lett, 2018)
